Screening data from PubChem BioAssay.
aSyn UTR inh = MLPCN primary screen, SNCA 5' untranslated region; alpha-synuclein 5'UTR reporter, inhibitor activity; inhibition, % (tested at 7.5 µM); actives 0.82% (n = 300,000); AID 1813; in the data active = inhibition above about 60%;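 note: H4 neuroglioblastoma cells stably carrying SNCA 5'UTR luciferase fusion; 0% = DMSO wells and 100% = positive control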
CSC inhib = cancer stem cell inhibition; cancer stem cell-like cells viability, luminescence; inhibition, % at 7.5 µM; actives 1.1% (n = 300,000); AID 2717; in the data active = inhibition above about 75%; tested in HMLE shEcad cells
Mdm2-MdmX inh = inhibitors of human Mdm2/MdmX interaction. O15151+Q00987. SaOS-2 split-luciferase Mdm2/MdmX complementation, luminescence. inhibition, % at 8 µM. actives 3% (n = 330,000). AID 485346;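 active = inhibition of at least 50% at 8 µM in the primary screen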
SKKanGAS inh = inhibitors of SKKanGAS S. pyogenes growth in kanamycin (SK-promoter or general growth effect) | AID 1662 | actives 1.3% (n = 300,000) | BacTiter-Glo, 6 h | inhibition, % at 7.5 µM;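 active = mean replicate score, as percent of positive control median, at least 50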;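 note: strain carries kanamycin resistance gene driven by streptokinase promoter and grows in 40 µg/ml kanamycin; loss of luminescence reflects streptokinase promoter inhibition or plain growth inhibition; 0% = median of DMSO wells and 100% = positive control at its reference dose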
T cruzi inh = blocks replication of Trypanosoma cruzi; inhibition, % (no concentration beside the values); AID 1885; T. cruzi beta-gal in NIH3T3, luminescence, 90 h; actives 1.4% (n = 300,000);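 active = mean inhibition across valid replicates above about 55%, limit read from the data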;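 note: signal also drops with host cell toxicity which is not excluded here; 0% = plate median of DMSO wells and 100% = zero luminescence signal; higher percent means less beta-gal luminescence so fewer parasites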
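Assay system: NIH/3T3 fibroblasts plus reporter T. cruzi. Amount: NIH/3T3 cells, 5,000 per well. Buffer or medium: DMEM, 2% fetal bovine serum. Doses: compound pinned at 50 nL/well, DMSO. Schedule: ≥90 h infection period, 3 h prior cell attachment. Signal: luminescent β-galactosidase signal after 60 min lysis. Read-out: parasite load inhibition, %.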
Numbers without * were called inactive; u = inconclusive; x = not tested or not shown. A selection: hits, their analogues and other compounds. The true share with any hit is near 5.4%.

SMILES | aSyn UTR inh | CSC inhib | Mdm2-MdmX inh | SKKanGAS inh | T cruzi inh
CS(=O)(=O)N(CC(=O)N1CCC(C(N)=O)CC1)Cc1ccc(Cl)c(Cl)c1 | 21 | -8 | 12 | 1 | -12
Cc1ccsc1/C=N/Nc1cccc(C(=O)O)c1 | 105* | -7 | -40 | x | -10
C/C(=N\N=C(N)N)c1cc(Cl)ccc1Cl | 65* | -2 | -32 | -8 | -1
Cc1nc(SCc2cccc(F)c2)c2oc3ccccc3c2n1 | 3 | 25 | 22 | 55* | 6
CCOC(=O)c1c(NC(=O)CSc2nnnn2CC)sc(C)c1C | 30 | 14 | -12 | 0 | 22
CCCC(=O)c1c[nH]c(C(=O)NCCCN2CCOCC2)c1 | 26 | -10 | -3 | 0 | 0
CCC1CSC(Nc2ccc(C(=O)/C=C/c3cccc(C)c3)cc2)=N1 (centres undefined) | -34 | 87* | 46 | 40 | 60*
CCN1CCN(CCCOc2ccc(Cl)cc2Br)CC1 | 4 | 57 | -10 | 1 | 57*
C=CCc1c(C)nc(-c2ccccc2)nc1N/N=C/c1ccncc1 | -95 | -10 | 36 | -2 | 55*
OC1CCN(Cc2cccc(Oc3ccccc3)c2)CC1 | 12 | -13 | 8 | 5 | 68*
Cc1cc(NC(=O)c2cccs2)n(-c2nc3ccccc3[nH]2)n1 | -3 | 54 | 40 | -12 | 58*
CCOC(=O)c1cnc2ccc(OCC)cc2c1N1CCN(c2ccccc2OC)CC1 | 22 | 34 | 40 | 26 | 57*
O=C(Nc1nnc(C2=COCCO2)o1)c1cccc(C(F)(F)F)c1 | -13 | x | -9 | 56* | -13
Cc1cc(C)nc(NC(=O)/C=C/c2cccs2)c1 | -155 | 86* | 2 | -14 | -23
CCCCCCCCCc1nc2sc3c(c2c(=O)n1NC(=O)c1ccc([N+](=O)[O-])cc1)CC(C)(C)OC3 | 18 | -21 | 37 | 64* | -6
C1=C(c2sc3ccccc3c2-c2ccc(OCCN3CCOCC3)cc2)CCCC1 | x | 88* | 27 | x | x
Cc1ccc(C(=O)Cn2nnc3c(sc4nc5c(c(-c6ccccc6)c43)CCC5)c2=O)cc1 | -5 | 86* | -6 | 5 | 12
CCOC(=O)c1c(N)sc(C(O)(C(F)(F)F)C(F)(F)F)c1-c1ccc(F)cc1 | 7 | 43 | -2 | 6 | 0
Cn1c(=O)c2c(nc(NCCNC(=O)c3ccco3)n2Cc2ccccc2)n(C)c1=O | -22 | 0 | 19 | -2 | -4
OCCN1CCN(CCCN2c3ccccc3Sc3ccc(Cl)cc32)CC1 | -57 | 38 | 46 | 4 | 5
CC(=O)Nc1ccc(NC(=O)C(C)OC(=O)CC23CC4CC(CC(Br)(C4)C2)C3)cc1 (centres undefined) | x | -16 | 1 | x | x
CCOc1cc(CN2CCCC(N3CCc4ccccc4C3)C2)ccc1O (centres undefined) | 8 | x | 1 | -3 | 53
CC1CCCN(S(=O)(=O)c2cccc(C(=O)OCC(=O)N(C)Cc3c(F)cccc3Cl)c2)C1 (centres undefined) | x | -5 | 7 | x | x
COc1ccc(/C=C/C(=O)NC(=S)NNC(=O)c2ccco2)cc1 | -20 | 1 | 49 | 78* | -1
COc1ccc(CN2CCNC(=O)C2CC(=O)NCCC2=CCCCC2)cc1OC (centres undefined) | 10 | -21 | 9 | 9 | -2
SMILES | aSyn UTR inh | CSC inhib | Mdm2-MdmX inh | SKKanGAS inh | T cruzi inh
COc1ccc(-c2nc(CN3CCN(Cc4ccccc4)CC3)c(C)o2)cc1 | 3 | -8 | -7 | 1 | u
O=C(COc1ccccc1)NNC(=O)c1ccc(Cl)cc1 | x | x | 0 | x | x
CSc1ncccc1C(=O)OCC(=O)c1[nH]c(C)c(C(C)=O)c1C | x | x | 15 | x | x
O=C(Oc1c(CN2CCOCC2)cc(Cl)c2cccnc12)c1ccccc1Cl | 105* | 20 | 41 | 20 | 51
COc1ccc(-c2cc3nc4n(c(=O)c3s2)CCCCC4)cc1 | -17 | 32 | -79 | 12 | 3
Cc1ccc2c(c1)Cc1nc3ccccc3nc1-2 | 71* | 0 | -68 | 15 | 3
O=C(Nc1ccc(NC(=O)c2cc3ccccc3o2)cc1)c1ccc2c(c1)OCCO2 | 71* | 2 | 10 | 6 | 3
O=C(CC(C(=O)O)c1ccc(Cl)cc1Cl)c1ccc(Cl)cc1 (centres undefined) | -5 | 0 | 16 | 13 | -11
COc1cccc(CN(Cc2ccco2)S(=O)(=O)c2ccc(S(=O)(=O)NCc3ccccc3)cc2)c1OC | x | 2 | 44 | 20 | x
